Legend:
[1] = Clearance in healthy human assessed as recovery of unchanged drug in urine at 25 […], po administered as single dose; type: ADME, organism-based; parameters: route oral; conditions: read-out: Recovered in urine
In short: (§1)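 Healthy volunteers, six on drug per cohort, fasted 10 h and given one oral dose with 240 ml water, then fasted 4 h more. Urine was pooled over intervals from 0-2 to 72-96 h and stored at about −70°C. Drug was measured by solid-phase extraction and LC-MS/MS (LLOQ 200 ng/ml), giving the percent of dose recovered unchanged. Values are means (SD).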

[2] = system: Homo sapiens; assay: Clearance in healthy human at 125 […], po administered as single dose; type: ADME, organism-based; parameters: route oral; conditions: in vivo
In short: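 Randomized, double-blind, placebo-controlled single ascending oral dose in fasted healthy subjects (six on drug per cohort, with 240 ml water). Plasma sampled predose through 96 h and assayed by validated LC-MS/MS over 5–5,000 ng/ml. Oral clearance (CL_o) came from noncompartmental analysis, with AUC_0-∞ from linear trapezoids plus C_last/λz. Values are means (SD).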

[3] = Cmax in healthy human at 1000 mg, po administered as single dose; conditions: in vivo
[4] = system: Homo sapiens; assay: Clearance in healthy human at 500 mg, po administered as single dose; conditions: in vivo
[5] = system: Homo sapiens; assay: Toxicity in healthy human assessed as occurrence of abdominal pain at 125 […], po; type: organism-based, Abdomen; parameters: route oral; conditions: in vivo
In short: (§2)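 Double-blind, placebo-controlled single ascending oral dose; two placebo and six active subjects per cohort. Adverse events were recorded throughout the dosing period and at follow-up, with confinement to 96 h after dosing. Results are reported as number and percentage of subjects with the event (n/N × 100).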

[6] = Tmax in healthy human at 125 mg, po administered as single dose; conditions: in vivo
[7] = system: Homo sapiens; assay: Toxicity in healthy human assessed as occurrence of abdominal pain at 250 […], po; type: organism-based, Abdomen; parameters: route oral; conditions: in vivo; in short: as §2
[8] = system: Homo sapiens; assay: Toxicity in healthy human assessed as occurrence of erythema at 1500 […], po; type: organism-based; parameters: route oral; conditions: in vivo
[9] = Renal clearance in healthy human at 50 […], po administered as single dose; type: ADME, organism-based, Kidney; parameters: route oral; conditions: in vivo, read-out: CL_renal (converted)
In short: (§3)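 Renal clearance (CL_r) came from noncompartmental analysis of plasma drawn through 96 h and urine collected over fixed intervals to 96 h. Subjects were fasted healthy volunteers, six per dose cohort, given one oral dose with 240 ml water. Plasma and urine were assayed by LC-MS/MS after solid-phase extraction, with urine LLOQ 200 ng/ml. Values are means (SD).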

[10] = Renal clearance in healthy human at 1000 […], po administered as single dose; type: ADME, organism-based, Kidney; parameters: route oral; conditions: in vivo, read-out: CL_renal (converted); in short: as §3
[11] = system: Streptococcus pneumoniae; assay: Ratio of fAUC to MIC90 for Streptococcus pneumoniae; type: functional
In short: (§4)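 Fasted healthy adults got a single oral 500 mg dose with 240 ml water. Plasma was sampled predose to 96 h and assayed by LC-MS/MS (5–5,000 ng/ml). Cmax was read from individual profiles, and AUC0-∞ came from linear trapezoid plus extrapolation. Free fraction was measured by ultrafiltration (30,000 MWCO) of 0.5 and 6 h plasma. Free exposure was divided by the isolate MIC90.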

[12] = system: Homo sapiens; assay: AUC (0 to infinity) in healthy human at 500 […], po administered as single dose; type: ADME, organism-based, Plasma; parameters: time infinity, route oral; conditions: in vivo
[13] = system: Homo sapiens; assay: Toxicity in healthy human assessed as occurrence of erythema at 125 […], po; type: organism-based; parameters: route oral; conditions: in vivo
[14] = system: Homo sapiens; assay: Toxicity in healthy human assessed as occurrence of ear pain at 25 […], po; type: organism-based; parameters: route oral; conditions: in vivo
[15] = system: Homo sapiens; assay: Toxicity in healthy human assessed as occurrence of ear pain at 1000 […], po; type: organism-based; parameters: route oral; conditions: in vivo
[16] = Cmax in healthy human at 125 mg, po administered as single dose; conditions: in vivo
[17] = system: Streptococcus pneumoniae; assay: Ratio of fCmax to MIC90 for ciprofloxacin-resistant Streptococcus pneumoniae; type: functional; in short: as §4
[18] = system: Homo sapiens; assay: Toxicity in healthy human assessed as occurrence of erythema at 500 […], po; type: organism-based; parameters: route oral; conditions: in vivo
[19] = Renal clearance in healthy human at 500 mg, po administered as single dose; conditions: in vivo, read-out: CL_renal (converted)
[20] = Tmax in healthy human at 1000 mg/kg, po administered as single dose; type: ADME, organism-based; parameters: route oral; conditions: in vivo
In short: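 Tmax was read by visual inspection of individual plasma concentration–time profiles. Plasma was sampled at 0.5-h steps early on and then out to 96 h, and assayed by LC-MS/MS. Subjects were fasted healthy volunteers, six per cohort, given one oral dose with 240 ml water. Values are means (SD).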

[21] = system: Homo sapiens; assay: Terminal volume of distribution in healthy human at 50 mg, po administered as single dose; conditions: in vivo
[22] = system: Homo sapiens; assay: Toxicity in healthy human assessed as occurrence of ear pain at 500 […], po; type: organism-based; parameters: route oral; conditions: in vivo
[23] = system: Homo sapiens; assay: Toxicity in healthy human assessed as occurrence of nausea at 1000 […], po; type: organism-based; parameters: route oral; conditions: in vivo
[24] = system: Homo sapiens; assay: Toxicity in healthy human assessed as occurrence of oral hypoesthesia at 1000 […], po; type: organism-based; parameters: route oral; conditions: in vivo
[25] = system: Homo sapiens; assay: Toxicity in healthy human assessed as occurrence of pruritus at 1000 […], po; type: organism-based; parameters: route oral; conditions: in vivo
[26] = system: Homo sapiens; assay: Toxicity in healthy human assessed as occurrence of contact dermatitis at 1500 […], po; type: organism-based; parameters: route oral; conditions: in vivo
In short: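 Randomized, double-blind, placebo-controlled single ascending oral doses in healthy volunteers (cohorts of 6 active, 2 placebo; 25–1,500 mg). After a 10-h fast, dose given with 240 ml water; fasting continued 4 h. Subjects were confined to 96 h postdose. AEs were recorded throughout dosing and at follow-up, reported as number and percentage of subjects with events per treatment.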

[27] = system: Homo sapiens; assay: AUC (0 to infinity) in healthy human at 1500 mg, po administered as single dose; conditions: in vivo
[28] = system: Homo sapiens; assay: Terminal volume of distribution in healthy human at 125 mg, po administered as single dose; conditions: in vivo
[29] = system: Staphylococcus aureus; assay: Ratio of fAUC to MIC90 for methicillin-resistant Staphylococcus aureus; type: functional; in short: as §4
[30] = Terminal phase elimination half-life in healthy human at 1000 mg, po administered single dose; conditions: in vivo
[31] = Tmax in healthy human at 500 mg, po administered as single dose; conditions: in vivo
[32] = system: Homo sapiens; assay: Toxicity in healthy human assessed as occurrence of abdominal pain at 50 […], po; type: organism-based, Abdomen; parameters: route oral; conditions: in vivo; in short: as §2
[33] = system: Homo sapiens; assay: Toxicity in healthy human assessed as occurrence of erythema at 250 […], po; type: organism-based; parameters: route oral; conditions: in vivo
[34] = system: Homo sapiens; assay: Toxicity in healthy human assessed as occurrence of nausea at 50 […], po; type: organism-based; parameters: route oral; conditions: in vivo
[35] = Clearance in healthy human assessed as recovery of unchanged drug in urine at 1000 […], po administered as single dose; type: ADME, organism-based; parameters: route oral; conditions: read-out: Recovered in urine; in short: as §1
[36] = system: Homo sapiens; assay: Toxicity in healthy human assessed as occurrence of pruritus at 25 […], po; type: organism-based; parameters: route oral; conditions: in vivo
[37] = system: Homo sapiens; assay: AUC (0 to infinity) in healthy human at 125 […], po administered as single dose; type: ADME, organism-based, Plasma; parameters: time infinity, route oral; conditions: in vivo

Which dose excreted [1] does the source give for `COc1c(N2C[C@@H](C)C[C@H](N)C2)ccc2c(=O)c(C(=O)O)cn(C3CC3)c12` [NEMONOXACIN] here?
Its dose excreted is 56.2%.

What about the CL [2] of the same compound?
The CL was 3.67 mL/min/kg.

What about the Cmax [3] of the same compound?
The Cmax was 7220 ng/mL.

What about the CL [4] of the same compound?
The CL was 3.3 mL/min/kg.

And the Activity [5]?
The Activity was 0%.

And the Tmax [6]?
The Tmax was 0.75 h.

What about the Activity [7] of the same compound?
Its Activity is 0%.

What about the Activity [8] of the same compound?
Its Activity is 50%.

And the CL renal [9]?
Its CL renal is 2 mL/min/kg.

What about the CL renal [10] of the same compound?
Its CL renal is 1.4 mL/min/kg.

And the Ratio [11]?
The Ratio was 1812.

What about the AUC [12] of the same compound?
Its AUC is 32360 ng·h/mL.

What about the Activity [13] of the same compound?
The Activity was 0%.

What about the Activity [14] of the same compound?
The Activity was 0%.

What about the Activity [15] of the same compound?
Its Activity is 0%.

And the Cmax [16]?
The Cmax was 1220 ng/mL.

And the Ratio [17]?
Its Ratio is 24.

And the Activity [18]?
Its Activity is 0%.

And the CL renal [19]?
The CL renal was 1.13 mL/min/kg.

What about the Tmax [20] of the same compound?
The Tmax was 1.67 h.

What about the Vbeta [21] of the same compound?
Its Vbeta is 2.78 L/kg.

What about the Activity [22] of the same compound?
Its Activity is 0%.

And the Activity [23]?
The Activity was 0%.

And the Activity [24]?
Its Activity is 17%.

What about the Activity [25] of the same compound?
The Activity was 17%.

And the Activity [26]?
Its Activity is 0%.

And the AUC [27]?
Its AUC is 117840 ng·h/mL.

What about the Vbeta [28] of the same compound?
Its Vbeta is 3.38 L/kg.

What about the Ratio [29] of the same compound?
Its Ratio is 453.

And the half-life [30]?
The half-life was 16.4 h.

And the Tmax [31]?
Its Tmax is 2 h.

What about the Activity [32] of the same compound?
The Activity was 0%.

And the Activity [33]?
The Activity was 0%.

What about the Activity [34] of the same compound?
The Activity was 0%.

And the dose excreted [35]?
The dose excreted was 36.5%.

And the Activity [36]?
Its Activity is 0%.

What about the AUC [37] of the same compound?
Its AUC is 7670 ng·h/mL.

— ChEMBL document CHEMBL1212766, “Dose escalation study of the safety, tolerability, and pharmacokinetics of nemonoxacin (TG-873870), a novel potent broad-spectrum nonfluorinated quinolone, in healthy volunteers” (Antimicrob Agents Chemother, 2010)
